Source: PubChem
Only some compounds are listed: those with a hit (about 3.5% of all), similar ones and a draw of the others.
Ecoli rRNA inh = inhibitors of bacterial rRNA selective over humanized ribosomes; E. coli WT GFP vs humanized-ribosome RFP mutants, fluorescence, 24 h; hits give low values; DMSO median 0, no signal -100; GFP signal change (wild-type ribosome), % (concentration not given with the values); 350,000 compounds, 1.6% hits;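 active = significant combined selectivity score with lowered wild-type GFP, culture density cut under 30%, mutant RFP and density less affected; inactive = any of these conditions unmet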
DENV2 CPE = protects cells from dengue virus 2 cytopathic effect. DENV2-infected cells, cytopathic effect rescue, plate reader. CPE inhibition, % at 9.99 µM. 350,000 compounds, 1.7% hits; in the data active = CPE inhibition above about 20%, passing the limit was not always enough; inconclusive = no clear call, values can overlap the other calls; tested in BHK-21 cells;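 also: 0% = median of neutral control wells and 100% = median of positive control wells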
PGC1a acetyl inh = PGC1a acetylation modulation, inhibitor mode; U2OS PGC1a acetylation, AlphaScreen anti-acetyl-lysine; with virally co-expressed GCN5 acetyltransferase; inhibition, % at 15.6 µM; 350,000 compounds, 0.17% hits; AID 651687;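 active = every replicate shows inhibition of at least 40%; inconclusive = mean inhibition at least 40% but some replicate below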;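 also: 0% = neutral control wells and 100% = positive control wells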
FN deposition inh = fibronectin deposition inhibition; AH1F fibroblasts, Alexa488-fibronectin deposition fluorescence, overnight; inhibition, % at 12.6 µM; 350,000 compounds, 0.086% hits;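 active = mean inhibition across replicates of 30% or more, regardless of how many single replicates reach that level; inconclusive = mean under 30% yet at least half of replicates reach 30%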;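 also: positive control wells lacked labelled fibronectin entirely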
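Material: AH1F fibroblasts assembling fluorescent fibronectin matrix; amount: 10000 AH1F cells/well; medium: DMEM, 2% serum; reagent: Alexa488-fibronectin, 24 nM final in well; dosing: single compound dose, delivered by pin transfer; incubation: 1 h adhesion, overnight exposure; detection: fluorescence after three HBSS washes, excitation 485 nm, emission 525 nm; measure: fibronectin deposition inhibition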
Env fusion inh = blocks HIV Env-driven cell-cell fusion. AID 651610. inhibition, % at 12.3 µM. 360,000 compounds, 1.1% hits. HeLa-JRFL Env/CEM21 cell fusion, luciferase;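 active = mean replicate inhibition score of at least 50 and every replicate individually at or above 50; inconclusive = only one of the two criteria met; inactive = mean below 50 and not all replicates reaching 50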;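 also: 0% = plate neutral controls and 100% = maraviroc near 300 nM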
PglD inh = PglD (C. jejuni) enzyme inhibition. purified PglD enzyme, DTNB colorimetric CoA detection. inhibition, % at 12.5 µM. 360,000 compounds, 0.098% hits; in the data active = inhibition above about 16%, passing the limit was not always enough; inconclusive = no clear call, values can overlap the other calls
* hit, by the source's call; ? = inconclusive; / = not tested or not shown; ! = not active in a repeat; [ ] = another dose, or the depositor's remark.

SMILES	Ecoli rRNA inh	DENV2 CPE	PGC1a acetyl inh	FN deposition inh	Env fusion inh	PglD inh
COc1ccc(NC(=O)c2ccc(COc3ccccc3)o2)c(OC)c1	-24	-2	/	-3	-4	7
O=C(N[C@@H]1C=C[C@@H](CC(=O)N2CCc3ccccc3C2)O[C@@H]1CO)C1CCOCC1	6	-4	4	/	/	/
CN1C(=O)c2cc(NC(=O)Cc3cccs3)ccc2OC[C@H]2O[C@@H](CC(=O)O)CC[C@@H]21	2	5	21	-9	/	/
C[C@@H]1CN([C@H](C)CO)C(=O)CCCn2nncc2CO[C@H]1CN(C)S(=O)(=O)c1cn(C)cn1	0	16	105*	-1	4	-8
COC(=O)[C@@]12C[C@@H](CC(=O)NCc3ccc(OC)c(OC)c3)C(=O)N(CCc3ccc(OC)c(OC)c3)C1=CCC(C)(C)C2	-10	-3	/	/	67*	/
CC1Cc2ccccc2N1C(=S)NC(=O)c1ccco1 (stereo not given)	-27*	10	-2	-2	?	/
O=C(C[C@H]1C[C@H]2c3cc(NC(=O)Nc4ccccc4F)ccc3O[C@H]2[C@H](CO)O1)NC1CCCC1	2	20*	4	-5	-2[16.7 µM]	3
C[C@@H]1CN([C@@H](C)CO)C(=O)c2cc(C#CCN(C)C)cnc2O[C@@H]1CN(C)C(=O)Nc1cc(F)ccc1F	4	-3	-2	-8	-17[16.7 µM]	1
COc1ccccc1-c1cn(CC[C@H]2CC[C@H](NC(=O)C3CCC3)[C@H](CO)O2)nn1	-1	35*	-7	/	-5[16.7 µM]	-2
CCOC(=O)c1cc(CC)sc1NC(=O)CCC(=O)O	/	/	-37	/	/	0
C[C@@H]1CN([C@H](C)CO)C(=O)c2cc(NS(=O)(=O)c3ccc(F)cc3)ccc2O[C@@H](C)CCCCO[C@H]1CN(C)C(=O)Nc1ccc(F)cc1	-4	-11	31	-7	-129[16.7 µM]	-1
COc1cccc(-c2ccc(C3[C@@H]4CN(C(=O)Nc5ccccc5F)C[C@H]3N4)cc2)c1 (stereo not given in full)	-12	32*!	-22	7	/	/
COCC(=O)N(C)C[C@@H]1Oc2cc(C#CCC(C)C)ccc2S(=O)(=O)N([C@H](C)CO)C[C@@H]1C	-3	6	14	-5	10[16.7 µM]	4
O=C(CSc1nc2ccccc2c(=O)n1Cc1ccc(F)cc1)NCc1cccs1	4	/	/	/	62*	/
CC1CCC(C(C)C)C(OC(=O)COC(=O)c2ccc(N)cc2)C1 (stereo not given)	/	/	/	-2	12	/
Nc1nc(-c2ccc([N+](=O)[O-])cc2)cs1	/	/	2	/	/	6
O=C(c1ccccc1)N1CC[C@H]2[C@H](CO)Nc3ccc(C#Cc4ccccc4F)cc3[C@H]21	-6	32*	-6	16	/	/
Cc1nc2c(-c3ccc(F)cc3)c(C)nn2c(C)c1CCC(=O)Nc1ccccc1	3	4	-7	2	63*	6
O=C(N[C@@H]1CC[C@H](CC(=O)N2CCN(c3ccccc3)CC2)O[C@@H]1CO)c1ccccc1	2	1	12	/	0[16.7 µM]	1
COc1ccc(Cc2nc3ccc(C(=O)NCc4cc(C)no4)cc3o2)cc1OC	7	6	/	1	/	-5
Cc1sc2ncnc(Sc3nnnn3-c3ccc(Cl)cc3)c2c1C	/	/	13	-3	50*	5
CN1C(=O)c2cc(NC(=O)c3cccs3)ccc2OC[C@@H]2O[C@H](CC(=O)N3CCOCC3)CC[C@@H]21	1	5	2	-5	4[16.7 µM]	-2
CCCNC(=O)Nc1ccc2c(c1)C(=O)N(C)[C@H]1CC[C@@H](CC(=O)O)O[C@H]1CO2	3	0	2	-11	22[16.7 µM]	0
Cc1noc(/C=C/N(C)C)c1S(=O)(=O)N(C)CC(=O)NC1CCCCC1	/	/	43*	/	/	/
CCc1nc2ccccc2n1Cc1ccccc1OC	/	/	-1	/	/	4
O=C(CNC(=O)c1ccccc1)OCC(=O)c1ccccc1Cl	1	28*	-3	/	8	-6
COc1ccc(S(=O)(=O)Nc2ccc3c(c2)C(=O)N([C@@H](C)CO)C[C@@H](C)[C@@H](CN(C)C(=O)Nc2ccc(F)cc2)O3)cc1	3	-5	-1	/	15[16.7 µM]	0
C[C@@H]1CN([C@@H](C)CO)C(=O)c2cc(C#CC3(O)CCCC3)cnc2O[C@H]1CN(C)C(=O)C1CC1	4	/	-1	/	-9[16.7 µM]	/
C[C@H](CO)N1C[C@H](C)[C@@H](CN(C)C(=O)C2CC2)OCc2cnnn2CCCC1=O	1	49*!	-10	-5	24	3
Cc1cc(Br)ccc1NC(=O)CNC(=O)Cc1ccc(S(=O)(=O)N2CCOCC2)s1	-7	39*	9	4	/	2
